In ChEMBL document CHEMBL5058577, “EUbOPEN Chemogenomics Library 2 (Multiplex)” (2022):

Tested on: HEK-293T
Experiment: Multiplex assay against HEK293T
Assay type: toxicity, cell-based
Settings: human
Summary of the method: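 Compound was added to live cells that had been stained at seeding with Hoechst33342, BioTracker Green Microtubule Cytoskeleton Dye, MitoTracker Red and Annexin V Alexa Fluor 680, and imaging followed on a CQ1 microscope at 37°C and 5% CO2. CellPathfinder machine-learning gating divided cells into Hoechst high-intensity objects or normal cells, normal cells into healthy, pyknosed or fragmented nuclei, and pyknosed cells into mitotic or apoptotic. Tubulin, mitochondrial-mass and membrane-permeability phenotypes are per cents of healthy-nucleus cells.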

[1] = 12 h, 1 µM, compound concentration 1 uM, replicate 1
[2] = 12 h, 1 µM, compound concentration 1 uM, replicate 2
[3] = 12 h, 10 µM, compound concentration 10 uM, replicate 1
[4] = 12 h, 10 µM, compound concentration 10 uM, replicate 2
[5] = 24 h, 1 µM, compound concentration 1 uM, replicate 1
[6] = 24 h, 1 µM, compound concentration 1 uM, replicate 2
[7] = 24 h, 10 µM, compound concentration 10 uM, replicate 1
[8] = 24 h, 10 µM, compound concentration 10 uM, replicate 2
[9] = 48 h, 1 µM, compound concentration 1 uM, replicate 1
[10] = 48 h, 1 µM, compound concentration 1 uM, replicate 2
[11] = 48 h, 10 µM, compound concentration 10 uM, replicate 1
[12] = 48 h, 10 µM, compound concentration 10 uM, replicate 2

Structure (SMILES): Cl.Cl.OCCOCCN1CCN(C(c2ccccc2)c2ccc(Cl)cc2)CC1 (configuration not stated) [HYDROXYZINE HYDROCHLORIDE]
- Population Apoptotic (%) [1]: 34%
- Population Fragmented Nuclei (%) [1]: 7%
- Population Healthy Nuclei (%) [1]: 79%
- Population Hoechst High Intensity Objects (%) [1]: 6%
- Population Membrane Permeable-Phenotype (%) [1]: 0%
- Population Mitochondria Different-Phenotype (%) [1]: 48%
- Population Mitotic Cells (%) [1]: 66%
- Population Normal (%) [1]: 93%
- Population Pyknosed Nuclei (%) [1]: 13%
- Population Tubulin-Different-Phenotype (%) [1]: 24%
- Total Cell Count [1]: 394
- Population Apoptotic (%) [2]: 70%
- Population Fragmented Nuclei (%) [2]: 5%
- Population Healthy Nuclei (%) [2]: 84%
- Population Hoechst High Intensity Objects (%) [2]: 9%
- Population Mitochondria Different-Phenotype (%) [2]: 58%
- Population Mitotic Cells (%) [2]: 29%
- Population Normal (%) [2]: 90%
- Population Pyknosed Nuclei (%) [2]: 9%
- Population Tubulin-Different-Phenotype (%) [2]: 28%
- Total Cell Count [2]: 362
- Population Apoptotic (%) [3]: 49%
- Population Fragmented Nuclei (%) [3]: 8%
- Population Healthy Nuclei (%) [3]: 71%
- Population Hoechst High Intensity Objects (%) [3]: 11%
- Population Membrane Permeable-Phenotype (%) [3]: 0%
- Population Mitochondria Different-Phenotype (%) [3]: 71%
- Population Mitotic Cells (%) [3]: 50%
- Population Normal (%) [3]: 88%
- Population Pyknosed Nuclei (%) [3]: 19%
- Population Tubulin-Different-Phenotype (%) [3]: 65%
- Total Cell Count [3]: 354
- Population Apoptotic (%) [4]: 68%
- Population Fragmented Nuclei (%) [4]: 6%
- Population Healthy Nuclei (%) [4]: 73%
- Population Hoechst High Intensity Objects (%) [4]: 19%
- Population Membrane Permeable-Phenotype (%) [4]: 1%
- Population Mitochondria Different-Phenotype (%) [4]: 83%
- Population Mitotic Cells (%) [4]: 31%
- Population Normal (%) [4]: 80%
- Population Pyknosed Nuclei (%) [4]: 20%
- Population Tubulin-Different-Phenotype (%) [4]: 59%
- Total Cell Count [4]: 327
- Population Apoptotic (%) [5]: 22%
- Population Fragmented Nuclei (%) [5]: 10%
- Population Healthy Nuclei (%) [5]: 78%
- Population Hoechst High Intensity Objects (%) [5]: 2%
- Population Membrane Permeable-Phenotype (%) [5]: 0%
- Population Mitochondria Different-Phenotype (%) [5]: 34%
- Population Mitotic Cells (%) [5]: 77%
- Population Normal (%) [5]: 97%
- Population Pyknosed Nuclei (%) [5]: 11%
- Population Tubulin-Different-Phenotype (%) [5]: 22%
- Total Cell Count [5]: 566
- Population Apoptotic (%) [6]: 43%
- Population Fragmented Nuclei (%) [6]: 11%
- Population Hoechst High Intensity Objects (%) [6]: 13%
- Population Mitochondria Different-Phenotype (%) [6]: 41%
- Population Mitotic Cells (%) [6]: 56%
- Population Normal (%) [6]: 86%
- Population Pyknosed Nuclei (%) [6]: 9%
- Population Tubulin-Different-Phenotype (%) [6]: 17%
- Total Cell Count [6]: 481
- Population Apoptotic (%) [7]: 29%
- Population Fragmented Nuclei (%) [7]: 10%
- Population Healthy Nuclei (%) [7]: 74%
- Population Hoechst High Intensity Objects (%) [7]: 8%
- Population Membrane Permeable-Phenotype (%) [7]: 0%
- Population Mitochondria Different-Phenotype (%) [7]: 55%
- Population Mitotic Cells (%) [7]: 70%
- Population Normal (%) [7]: 91%
- Population Pyknosed Nuclei (%) [7]: 15%
- Population Tubulin-Different-Phenotype (%) [7]: 49%
- Total Cell Count [7]: 472
- Population Apoptotic (%) [8]: 59%
- Population Fragmented Nuclei (%) [8]: 8%
- Population Healthy Nuclei (%) [8]: 71%
- Population Hoechst High Intensity Objects (%) [8]: 22%
- Population Mitochondria Different-Phenotype (%) [8]: 72%
- Population Mitotic Cells (%) [8]: 40%
- Population Normal (%) [8]: 77%
- Population Pyknosed Nuclei (%) [8]: 19%
- Population Tubulin-Different-Phenotype (%) [8]: 43%
- Total Cell Count [8]: 383
- Population Apoptotic (%) [9]: 23%
- Population Fragmented Nuclei (%) [9]: 14%
- Population Healthy Nuclei (%) [9]: 79%
- Population Hoechst High Intensity Objects (%) [9]: 1%
- Population Membrane Permeable-Phenotype (%) [9]: 1%
- Population Mitochondria Different-Phenotype (%) [9]: 19%
- Population Mitotic Cells (%) [9]: 76%
- Population Normal (%) [9]: 98%
- Population Pyknosed Nuclei (%) [9]: 5%
- Population Tubulin-Different-Phenotype (%) [9]: 14%
- Total Cell Count [9]: 932
- Population Apoptotic (%) [10]: 46%
- Population Hoechst High Intensity Objects (%) [10]: 3%
- Population Membrane Permeable-Phenotype (%) [10]: 0%
- Population Mitotic Cells (%) [10]: 53%
- Population Normal (%) [10]: 96%
- Population Pyknosed Nuclei (%) [10]: 6%
- Population Tubulin-Different-Phenotype (%) [10]: 12%
- Total Cell Count [10]: 676
- Population Apoptotic (%) [11]: 38%
- Population Fragmented Nuclei (%) [11]: 14%
- Population Healthy Nuclei (%) [11]: 76%
- Population Hoechst High Intensity Objects (%) [11]: 6%
- Population Membrane Permeable-Phenotype (%) [11]: 0%
- Population Mitochondria Different-Phenotype (%) [11]: 45%
- Population Mitotic Cells (%) [11]: 61%
- Population Normal (%) [11]: 93%
- Population Pyknosed Nuclei (%) [11]: 9%
- Population Tubulin-Different-Phenotype (%) [11]: 35%
- Total Cell Count [11]: 627
- Population Apoptotic (%) [12]: 60%
- Population Fragmented Nuclei (%) [12]: 15%
- Population Healthy Nuclei (%) [12]: 72%
- Population Hoechst High Intensity Objects (%) [12]: 16%
- Population Mitochondria Different-Phenotype (%) [12]: 53%
- Population Mitotic Cells (%) [12]: 40%
- Population Normal (%) [12]: 83%
- Population Pyknosed Nuclei (%) [12]: 12%
- Total Cell Count [12]: 539

Structure (SMILES): CCC(=O)OCC(=O)[C@@]1(OC(=O)CC)[C@@H](C)C[C@H]2[C@@H]3CCC4=CC(=O)C=C[C@]4(C)[C@@]3(Cl)[C@@H](O)C[C@@]21C [BECLOMETHASONE DIPROPIONATE]
- Population Apoptotic (%) [1]: 43%
- Population Fragmented Nuclei (%) [1]: 8%
- Population Healthy Nuclei (%) [1]: 75%
- Population Hoechst High Intensity Objects (%) [1]: 7%
- Population Membrane Permeable-Phenotype (%) [1]: 0%
- Population Mitochondria Different-Phenotype (%) [1]: 60%
- Population Mitotic Cells (%) [1]: 56%
- Population Normal (%) [1]: 92%
- Population Pyknosed Nuclei (%) [1]: 15%
- Population Tubulin-Different-Phenotype (%) [1]: 48%
- Total Cell Count [1]: 388
- Population Apoptotic (%) [2]: 47%
- Population Fragmented Nuclei (%) [2]: 5%
- Population Healthy Nuclei (%) [2]: 74%
- Population Hoechst High Intensity Objects (%) [2]: 4%
- Population Mitochondria Different-Phenotype (%) [2]: 75%
- Population Mitotic Cells (%) [2]: 52%
- Population Normal (%) [2]: 95%
- Population Pyknosed Nuclei (%) [2]: 19%
- Population Tubulin-Different-Phenotype (%) [2]: 42%
- Total Cell Count [2]: 356
- Population Apoptotic (%) [3]: 60%
- Population Fragmented Nuclei (%) [3]: 8%
- Population Healthy Nuclei (%) [3]: 66%
- Population Hoechst High Intensity Objects (%) [3]: 14%
- Population Membrane Permeable-Phenotype (%) [3]: 0%
- Population Mitochondria Different-Phenotype (%) [3]: 87%
- Population Mitotic Cells (%) [3]: 39%
- Population Normal (%) [3]: 85%
- Population Pyknosed Nuclei (%) [3]: 25%
- Population Tubulin-Different-Phenotype (%) [3]: 65%
- Total Cell Count [3]: 236
- Population Apoptotic (%) [4]: 68%
- Population Fragmented Nuclei (%) [4]: 6%
- Population Hoechst High Intensity Objects (%) [4]: 16%
- Population Mitochondria Different-Phenotype (%) [4]: 93%
- Population Mitotic Cells (%) [4]: 31%
- Population Normal (%) [4]: 83%
- Population Pyknosed Nuclei (%) [4]: 27%
- Population Tubulin-Different-Phenotype (%) [4]: 35%
- Total Cell Count [4]: 252
- Population Apoptotic (%) [5]: 32%
- Population Fragmented Nuclei (%) [5]: 7%
- Population Healthy Nuclei (%) [5]: 81%
- Population Hoechst High Intensity Objects (%) [5]: 4%
- Population Membrane Permeable-Phenotype (%) [5]: 0%
- Population Mitochondria Different-Phenotype (%) [5]: 40%
- Population Mitotic Cells (%) [5]: 67%
- Population Normal (%) [5]: 95%
- Population Pyknosed Nuclei (%) [5]: 11%
- Population Tubulin-Different-Phenotype (%) [5]: 31%
- Total Cell Count [5]: 507
- Population Apoptotic (%) [6]: 43%
- Population Hoechst High Intensity Objects (%) [6]: 5%
- Population Mitochondria Different-Phenotype (%) [6]: 52%
- Population Mitotic Cells (%) [6]: 56%
- Population Normal (%) [6]: 94%
- Population Tubulin-Different-Phenotype (%) [6]: 18%
- Total Cell Count [6]: 446
- Population Apoptotic (%) [7]: 56%
- Population Fragmented Nuclei (%) [7]: 13%
- Population Healthy Nuclei (%) [7]: 65%
- Population Hoechst High Intensity Objects (%) [7]: 11%
- Population Membrane Permeable-Phenotype (%) [7]: 0%
- Population Mitochondria Different-Phenotype (%) [7]: 89%
- Population Mitotic Cells (%) [7]: 44%
- Population Normal (%) [7]: 88%
- Population Pyknosed Nuclei (%) [7]: 21%
- Population Tubulin-Different-Phenotype (%) [7]: 73%
- Total Cell Count [7]: 270
- Population Apoptotic (%) [8]: 62%
- Population Fragmented Nuclei (%) [8]: 5%
- Population Healthy Nuclei (%) [8]: 71%
- Population Hoechst High Intensity Objects (%) [8]: 9%
- Population Mitochondria Different-Phenotype (%) [8]: 97%
- Population Mitotic Cells (%) [8]: 37%
- Population Normal (%) [8]: 90%
- Population Pyknosed Nuclei (%) [8]: 23%
- Population Tubulin-Different-Phenotype (%) [8]: 43%
- Total Cell Count [8]: 243
- Population Apoptotic (%) [9]: 30%
- Population Fragmented Nuclei (%) [9]: 11%
- Population Healthy Nuclei (%) [9]: 78%
- Population Hoechst High Intensity Objects (%) [9]: 4%
- Population Membrane Permeable-Phenotype (%) [9]: 0%
- Population Mitochondria Different-Phenotype (%) [9]: 28%
- Population Mitotic Cells (%) [9]: 69%
- Population Normal (%) [9]: 95%
- Population Pyknosed Nuclei (%) [9]: 9%
- Population Tubulin-Different-Phenotype (%) [9]: 18%
- Total Cell Count [9]: 742
- Population Apoptotic (%) [10]: 31%
- Population Fragmented Nuclei (%) [10]: 12%
- Population Healthy Nuclei (%) [10]: 79%
- Population Hoechst High Intensity Objects (%) [10]: 3%
- Population Mitochondria Different-Phenotype (%) [10]: 32%
- Population Mitotic Cells (%) [10]: 68%
- Population Normal (%) [10]: 96%
- Population Pyknosed Nuclei (%) [10]: 8%
- Population Tubulin-Different-Phenotype (%) [10]: 17%
- Total Cell Count [10]: 655
- Population Apoptotic (%) [11]: 67%
- Population Fragmented Nuclei (%) [11]: 14%
- Population Healthy Nuclei (%) [11]: 72%
- Population Hoechst High Intensity Objects (%) [11]: 5%
- Population Membrane Permeable-Phenotype (%) [11]: 0%
- Population Mitochondria Different-Phenotype (%) [11]: 72%
- Population Mitotic Cells (%) [11]: 32%
- Population Normal (%) [11]: 94%
- Population Pyknosed Nuclei (%) [11]: 13%
- Population Tubulin-Different-Phenotype (%) [11]: 43%
- Total Cell Count [11]: 347
- Population Apoptotic (%) [12]: 65%
- Population Fragmented Nuclei (%) [12]: 12%
- Population Mitochondria Different-Phenotype (%) [12]: 90%
- Population Mitotic Cells (%) [12]: 34%
- Population Pyknosed Nuclei (%) [12]: 15%
- Population Tubulin-Different-Phenotype (%) [12]: 62%
- Total Cell Count [12]: 283
